Measurements published in PMC6613170 (Proceedings of the National Academy of Sciences of the …, 2019).
pEC50: −log10 of the molar value. Each block holds one compound with its values, some of them ahead of it.

How the values were obtained:
[1] = system: CFTR; assay: CFTR assay; assay type: cell-based, canine; conditions: 100 nM PGE2
[2] = molecular target: PDE4C3 (Homo sapiens, UniProt Q08493); assay: cAMP phosphodiesterase assay, long isoform PDE4C3; assay type: biochemical
Summary of the method: (§1)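 PDE4 constructs, including site-directed mutants, are expressed from pcDNA3.1 in transfected mammalian cells. Cells are lysed mechanically in KHEM buffer (50 mM KCl, 10 mM EGTA, 50 mM Hepes, 1.92 mM MgCl2, pH 7.4). Lysate is cleared at 2,000 × g for 10 min, then 100,000 × g for 30 min. Supernatant (200 ng–1 µg protein per reaction, BCA) is assayed for cAMP hydrolysis for 10 min under linear conditions.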

[3] = system: primary human ADPKD cells; assay: Primary human ADPKD cell viability; assay type: cell-based; conditions: unstimulated and vasopressin-treated cultures
Summary of the method: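 Primary epithelial cells cultured from single kidney cysts of a patient with ADPKD, kept in supplier's proprietary media. For the cyst assay, cells were grown in biogels with RenalCyte media in 96- or 384-well format. Viability was read as luminescence-based detection of ATP as a function of living cells.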

[4] = molecular target: Ser651Asp-PDE4D5 (Homo sapiens, UniProt Q08499, S715D); assay: cAMP phosphodiesterase assay, Erk phosphomimetic mutant; assay type: biochemical
Sequence of Ser651Asp-PDE4D5 (Q08499 1-745 isoform Q08499-6 S651D): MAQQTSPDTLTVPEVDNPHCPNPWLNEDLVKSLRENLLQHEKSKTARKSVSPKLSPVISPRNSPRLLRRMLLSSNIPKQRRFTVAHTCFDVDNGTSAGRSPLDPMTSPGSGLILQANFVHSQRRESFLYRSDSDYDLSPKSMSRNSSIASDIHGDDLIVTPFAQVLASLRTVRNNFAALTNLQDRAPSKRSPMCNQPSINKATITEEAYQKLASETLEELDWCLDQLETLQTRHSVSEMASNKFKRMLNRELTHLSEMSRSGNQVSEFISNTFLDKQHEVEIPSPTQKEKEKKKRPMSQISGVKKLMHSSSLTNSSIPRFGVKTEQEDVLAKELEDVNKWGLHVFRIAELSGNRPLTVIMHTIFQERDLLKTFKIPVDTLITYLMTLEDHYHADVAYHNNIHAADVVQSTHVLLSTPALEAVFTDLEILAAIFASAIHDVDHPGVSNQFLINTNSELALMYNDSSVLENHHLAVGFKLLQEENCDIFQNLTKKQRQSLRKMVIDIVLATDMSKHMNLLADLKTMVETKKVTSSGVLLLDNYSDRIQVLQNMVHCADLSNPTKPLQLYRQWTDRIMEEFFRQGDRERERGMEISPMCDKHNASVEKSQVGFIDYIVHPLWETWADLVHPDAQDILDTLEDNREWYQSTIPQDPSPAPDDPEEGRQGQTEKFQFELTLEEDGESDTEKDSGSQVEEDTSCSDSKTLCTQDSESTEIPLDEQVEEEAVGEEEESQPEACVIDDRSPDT
Summary of the method: (§2)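 PDE4 constructs were expressed from pcDNA3.1 (mutants by site-directed mutagenesis) after lipid transfection into mammalian cells. Lysate was spun at 2,000 × g for 10 min, then 100,000 × g for 30 min, and supernatant protein was measured by BCA. cAMP hydrolysis used 200 ng–1 µg protein per reaction for 10 min, within the linear range.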

[5] = system: MDCK cells; assay: cAMP ELISA in forskolin-challenged MDCK cells; assay type: cell-based, canine; conditions: 15 min
Summary of the method: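 MDCK cells in 2D culture (DMEM, 10% FBS) are pretreated for 1 h with test compound (3 µM), with or without roflumilast (100 nM), then challenged with forskolin (3 µM, 15 min). Intracellular and extracellular cAMP are measured with a commercial cAMP ELISA kit. Intracellular data are mean ± SD of n = 7 experiments; extracellular data come from three independent experiments.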

[6] = system: MDCK cells; assay: MDCK cyst assay; assay type: cell-based, canine
[7] = system: MDCK cells; assay: DNA normalized ATP levels in MDCK cystic cultures; assay type: cell-based, canine; conditions: MR-L2 3 µM; ± SD
[8] = molecular target: S133D-PDE4D5 (Homo sapiens, UniProt Q08499, S197D); assay: cAMP phosphodiesterase assay, MK2 phosphomimetic mutant; assay type: biochemical
Sequence of S133D-PDE4D5 (Q08499 1-745 isoform Q08499-6 S133D): as the sequence (Q08499 1-745 isoform Q08499-6 S651D) above, with S133D, D651S counted along it
Summary of the method: as §2

[9] = system: truncated core catalytic domain of PDE4D without UCR1, UCR2, and C-terminal tail; assay: cAMP phosphodiesterase assay, truncated catalytic domain construct; assay type: biochemical; conditions: n = 4
Summary of the method: as §1

[10] = molecular target: DD1-R499D-PDE4D5 (Homo sapiens, UniProt Q08499, N238A/N239A/R237A/R563D); assay: cAMP phosphodiesterase assay, dimerization-deficient mutant; assay type: biochemical
Sequence of DD1-R499D-PDE4D5 (Q08499 1-745 isoform Q08499-6 R173A/N174A/N175A/R499D): as the sequence (Q08499 1-745 isoform Q08499-6 S651D) above, with R173A, N174A, N175A, R499D, D651S counted along it
Summary of the method: as §2

[11] = system: primary human ADPKD cells; assay: Primary human kidney cell cyst assay; assay type: cell-based
Summary of the method: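 Primary epithelial cells from single kidney cysts of an ADPKD patient are grown in biogels with RenalCyte medium. Cysts form spontaneously or with 10 nM vasopressin, across graded test compound concentrations. Cysts are counted by manual imaging or automated whole-well imaging. Values are given as SD of four treatments.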

[12] = system: short isoforms of PDE4A, B, and D families; assay: cAMP phosphodiesterase assay, short PDE4 isoforms; assay type: biochemical
Summary of the method: as §1

[13] = molecular target: PDE4B1 (Homo sapiens, UniProt Q07343); assay: cAMP phosphodiesterase assay, long isoform PDE4B1; assay type: biochemical
Sequence of PDE4B1 (Q07343 whole entry, species assumed, canonical isoform): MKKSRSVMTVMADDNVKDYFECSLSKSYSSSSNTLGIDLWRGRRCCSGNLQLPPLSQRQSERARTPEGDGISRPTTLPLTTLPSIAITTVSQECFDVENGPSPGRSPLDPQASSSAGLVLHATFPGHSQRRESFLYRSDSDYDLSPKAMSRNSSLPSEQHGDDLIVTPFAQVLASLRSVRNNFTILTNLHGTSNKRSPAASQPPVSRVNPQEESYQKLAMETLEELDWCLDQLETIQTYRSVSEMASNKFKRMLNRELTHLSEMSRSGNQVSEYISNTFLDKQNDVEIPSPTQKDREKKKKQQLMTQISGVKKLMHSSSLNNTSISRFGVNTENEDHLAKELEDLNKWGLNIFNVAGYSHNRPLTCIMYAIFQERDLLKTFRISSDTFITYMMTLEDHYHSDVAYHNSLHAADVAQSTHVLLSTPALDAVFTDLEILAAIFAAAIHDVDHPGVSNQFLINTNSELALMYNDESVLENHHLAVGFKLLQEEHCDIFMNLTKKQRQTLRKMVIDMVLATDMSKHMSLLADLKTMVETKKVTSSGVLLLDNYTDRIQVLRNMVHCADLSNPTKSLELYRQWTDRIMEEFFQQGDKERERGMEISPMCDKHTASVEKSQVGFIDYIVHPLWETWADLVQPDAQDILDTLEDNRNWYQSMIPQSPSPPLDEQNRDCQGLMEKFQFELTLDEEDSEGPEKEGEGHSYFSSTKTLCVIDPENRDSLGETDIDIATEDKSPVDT
Summary of the method: as §1

[14] = molecular target: PDE4A4 (Homo sapiens, UniProt P27815); assay: cAMP phosphodiesterase assay, long isoform PDE4A4; assay type: biochemical; conditions: compared with the other long isoforms
Sequence of PDE4A4 (P27815 whole entry, canonical isoform): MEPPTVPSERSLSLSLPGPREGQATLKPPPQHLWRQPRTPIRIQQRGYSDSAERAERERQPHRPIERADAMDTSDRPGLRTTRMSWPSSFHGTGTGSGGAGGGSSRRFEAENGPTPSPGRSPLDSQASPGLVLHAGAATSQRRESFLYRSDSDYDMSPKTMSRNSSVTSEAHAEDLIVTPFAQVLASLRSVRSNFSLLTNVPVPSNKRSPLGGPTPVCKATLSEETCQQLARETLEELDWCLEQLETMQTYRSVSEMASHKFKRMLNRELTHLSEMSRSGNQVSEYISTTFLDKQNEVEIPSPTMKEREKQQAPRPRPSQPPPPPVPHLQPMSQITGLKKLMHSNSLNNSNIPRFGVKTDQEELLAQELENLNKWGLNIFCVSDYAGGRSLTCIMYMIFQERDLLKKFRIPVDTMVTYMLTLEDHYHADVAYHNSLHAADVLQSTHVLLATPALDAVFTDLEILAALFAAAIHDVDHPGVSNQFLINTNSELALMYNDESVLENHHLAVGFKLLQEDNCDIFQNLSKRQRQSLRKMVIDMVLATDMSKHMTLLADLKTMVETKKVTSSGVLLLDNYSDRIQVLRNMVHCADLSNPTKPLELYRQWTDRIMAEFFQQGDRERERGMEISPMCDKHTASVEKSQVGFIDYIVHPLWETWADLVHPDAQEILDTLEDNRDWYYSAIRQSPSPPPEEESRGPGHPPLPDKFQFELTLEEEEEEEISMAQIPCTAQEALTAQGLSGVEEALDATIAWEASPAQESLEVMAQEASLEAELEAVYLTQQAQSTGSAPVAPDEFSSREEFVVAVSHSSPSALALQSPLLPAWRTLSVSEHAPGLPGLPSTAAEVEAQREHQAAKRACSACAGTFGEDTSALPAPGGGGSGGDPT
Summary of the method: as §2

[15] = molecular target: S126D:S133D-PDE4D5 (Homo sapiens, UniProt Q08499, S190D/S197D); assay: cAMP phosphodiesterase assay, PKA/MK2 double phosphomimetic mutant; assay type: biochemical; conditions: relative to S126D-PDE4D5
Sequence of S126D:S133D-PDE4D5 (Q08499 1-745 isoform Q08499-6 S126D/S133D): as the sequence (Q08499 1-745 isoform Q08499-6 S651D) above, with S126D, S133D, D651S counted along it
Summary of the method: as §1

[16] = system: MDCK cells; assay: xCELLigence impedance-based proliferation assay; assay type: cell-based, canine; conditions: 2D culture; MR-L2 added 24 h after inception
Summary of the method: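 MDCK cells are plated at 5,000 cells per well in 2D culture and left to adhere for 24 h. Test compound is then added, and cell number is followed by xCELLigence electrical-impedance monitoring.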

[17] = system: OX161 cells; assay: OX161 cyst assay; assay type: cell-based, human
[18] = molecular target: human long form PDE4D5 (Homo sapiens, UniProt Q08499); assay: cAMP phosphodiesterase assay, long isoform PDE4D5; assay type: biochemical
Sequence of human long form PDE4D5 (Q08499 1-745 isoform Q08499-6): as the sequence (Q08499 1-745 isoform Q08499-6 S651D) above, with D651S counted along it
Summary of the method: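 Human PDE4D5 is expressed from pcDNA3.1 in transfected mammalian cells. The 100,000 × g supernatant of KHEM-buffer lysates (200 ng–1 µg protein) is assayed for cAMP hydrolysis for 10 min under linear conditions, with test compound at 3, 10, 30 and 100 µM. Velocity is analysed by Eadie–Hofstee plot to give Vmax and Km for cAMP.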

Sequence of PDE4C3 (Q08493 1-680 isoform Q08493-3, species assumed): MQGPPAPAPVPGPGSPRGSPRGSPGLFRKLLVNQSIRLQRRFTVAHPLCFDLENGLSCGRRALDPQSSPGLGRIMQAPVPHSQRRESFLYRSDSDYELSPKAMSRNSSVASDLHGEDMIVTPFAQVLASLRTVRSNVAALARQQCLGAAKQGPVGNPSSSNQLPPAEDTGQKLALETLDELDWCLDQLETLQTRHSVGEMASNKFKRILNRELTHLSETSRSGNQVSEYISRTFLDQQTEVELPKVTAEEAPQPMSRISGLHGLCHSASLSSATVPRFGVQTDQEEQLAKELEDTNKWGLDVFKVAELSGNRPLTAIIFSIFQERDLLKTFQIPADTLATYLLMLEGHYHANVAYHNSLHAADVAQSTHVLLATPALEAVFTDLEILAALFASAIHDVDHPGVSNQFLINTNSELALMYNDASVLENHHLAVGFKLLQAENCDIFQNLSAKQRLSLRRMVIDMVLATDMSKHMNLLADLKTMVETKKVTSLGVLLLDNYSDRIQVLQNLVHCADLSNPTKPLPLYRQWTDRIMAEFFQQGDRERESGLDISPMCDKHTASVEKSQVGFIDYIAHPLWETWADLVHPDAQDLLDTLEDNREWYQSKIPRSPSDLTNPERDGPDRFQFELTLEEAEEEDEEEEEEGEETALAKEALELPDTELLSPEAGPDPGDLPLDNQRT

Compound: O=C(O)c1ccc(/C=C2\SC(=S)N(c3cccc(C(F)(F)F)c3)C2=O)cc1 [CFTRINH172, reference compound]
PGE2-induced membrane depolarization ([1]; CFTR inhibitor 100 µM): reversed

activation of PDE4C3 [2]: activates | activation of truncated core catalytic domain of PDE4D [9]: does not activate | activation of short PDE4 isoforms [12]: did not activate | activation of PDE4B1 [13]: activates | activation of S126D:S133D-PDE4D5 [15]: partially restore sensitivity | mode of action on cAMP hydrolysis by PDE4D5 [18]: reversible, noncompetitive activator | increase in activity over basal levels ([18]; maximally effective concentrations of MR-L2): ~60%
Compound: CCc1nc(-c2ccc(Cl)c(F)c2)nn1CC(=O)NCc1cc(Cl)cc(Cl)c1 [MR-L2, 2-(3-(4-chloro-3-fluorophenyl)-5-ethyl-1H-1,2,4-triazol-1-yl)-N-(3,5-dichlorobenzyl)acetamide]
cell viability [3]: without adversely affecting cell viability | activation of Ser651Asp-PDE4D5 [4]: comparable increase in activity to that seen when employing wild-type PDE4D5 | intracellular cAMP elevation in response to forskolin ([5]; 1-h pretreatment with MR-L2, forskolin 3 µM): significantly suppressed cAMP elevation | extracellular level of cAMP ([5]; MR-L2 3 µM, 1 h before forskolin 3 µM): significantly reduced | PGE2-stimulated cyst formation ([6]; MR-L2 3 µM, incremental PGE2 concentrations): suppressed | forskolin-induced cyst formation ([6]; MR-L2 3 µM, incremental forskolin concentrations): suppressed forskolin-induced cyst formation | pEC50 ([6]; read-out: EC50, suppression of PGE2-induced cyst formation, PGE2 300 nM): 6.00 | reduction in the ATP/DNA ratio [7]: 15.6 ± 30% | activation of S133D-PDE4D5 [8]: activated by MR-L2 to a similar extent to wild-type PDE4D5 | activation of DD1-R499D-PDE4D5 [10]: complete loss of sensitivity to activation | number of cysts formed in 3D culture ([11]; unstimulated (spontaneous cyst formation)): clearly suppressed the number of cysts | number of cysts formed in 3D culture ([11]; vasopressin-treated (10 nM)): clearly suppressed the number of cysts | activation of PDE4A4 [14]: slightly enhanced magnitude of activation | effect on cell number (cytotoxicity) [16]: no effect | PGE2-elicited CFTR activity (membrane depolarization) ([1]; MR-L2 preincubation 40 min): clearly suppressed in a concentration-dependent manner | PGE2-stimulated cystogenesis of OX161 cells ([17]; concentration-dependent): attenuated

Compound: O=C(Nc1c(Cl)cncc1Cl)c1ccc(OC(F)F)c(OCC2CC2)c1 [roflumilast, reference compound]
effect on suppression of forskolin-stimulated cAMP accumulation by MR-L2 (3 µM) ([5]; roflumilast 100 nM cotreatment, forskolin 3 µM): ablated the suppressive effect of MR-L2 | effect on suppression of cystogenesis by MR-L2 (3 µM) ([6]; roflumilast 100 nM, PGE2 300 nM): interdict the suppression of cystogenesis

Compound: COc1ccc(C2CNC(=O)C2)cc1OC1CCCC1 (stereo not shown) [rolipram, reference compound]
effect on agonist-driven (PGE2-induced) cyst formation ([6]; increasing concentrations of rolipram): exacerbates agonist-driven cyst formation in a concentration-dependent manner | cystogenesis of OX161 cells ([17]; challenge with rolipram, 3D culture): enhanced
